In the EternaBench riboswitch data:

Tested on: MS2 coat protein
Experiment: apparent Kd, MS2 coat protein; higher = weaker binding; RNA-MaP array
Outline: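 Apparent Kd is the median of per-cluster binding-curve fits for designed RNAs transcribed from sequenced DNA templates on an Illumina sequencing chip. The RNAs were incubated at room temperature with fluorescently labeled MS2 coat protein at 1.5 nM to 3 μM, with or without input ligand, and designs measured on fewer than 10 clusters were excluded.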

[1] = designed as: ON switch for flavin mononucleotide, no ligand
[2] = ligand present: flavin mononucleotide, designed as: ON switch for flavin mononucleotide
[3] = designed as: OFF switch for flavin mononucleotide, no ligand
[4] = ligand present: flavin mononucleotide, designed as: OFF switch for flavin mononucleotide
[5] = designed as: OFF switch for tryptophan, no ligand
[6] = ligand present: tryptophan, designed as: OFF switch for tryptophan
[7] = designed as: ON switch for tryptophan, no ligand
[8] = ligand present: tryptophan, designed as: ON switch for tryptophan

GGUUCGCAUGUAGGAUAUCGCAAUAUAAACAUGAGGAUCACCCAUGUAACAAUGUAAACGGACAACGAGAAGGACAUCAACUCC
apparent Kd [1]: 44.6 nM | apparent Kd [2]: 22.8 nM

UUGGCGUCAGGAUAUACCGGUCGAUUCACAAUGAACUCCGUACAUGAGGAUCACCCAUGUAGAAGGGACAGUGG
apparent Kd [3]: 6.22 nM | apparent Kd [4]: 6.07 nM

GCGUGGCACUGCAUACACACAUGAGGAUCACCCAUGUAUAGUAGAAGGUUCUUCAGCGGGAACAGAAAGGAUAUACUGAUAGAU
apparent Kd [1]: 7.74 nM | apparent Kd [2]: 7.42 nM

ACUGACUUUACGGCCGCCACUCAUUGGCACGUGUCAUGUCAACAUGAGGAUCACCCAUGUAUGAUGAGGACCGGGUAAGGGCUGC
apparent Kd [5]: 10.9 nM | apparent Kd [6]: 12.7 nM

GACAUGAGGAUCACCCAUGUGAAAUUCAUGGCGAUAACAUCUGAGGAUAUGUGCAGCCGAGGAAGACAGAAGGCAGAAACACAA
apparent Kd [3]: 117 nM | apparent Kd [4]: 119 nM

AUUGUGAACCUGAUCGUAUAAUGUAGCGAUACCAGUAUAAUACAUUACCCUUGGCAGCGCGACACAUGAGGAUCACCCAUGUAAG
apparent Kd (designed as: OFF switch for theophylline, no ligand): 26.5 nM | apparent Kd (ligand present: theophylline, designed as: OFF switch for theophylline): 39.4 nM

GGAUAAACUCAGAAGGAACGGCUCAAGUAAUAGUAAGGAUAUGACUGUAGGACUACAUGAGGAUCACCCAUGUUGAUGAAACAG
apparent Kd [1]: 8.03 nM | apparent Kd [2]: 7.91 nM

UCAUGGUCAGGAUAUACGAUUAGACAUGGCUUCGAUAAGUCGUAGAAGGGACAUGAGGAUCACCCAUGUAGCAA
apparent Kd [3]: 109 nM | apparent Kd [4]: 33.5 nM

GUCUGAUGACAUGAGGAUCACCCAUGUUGUAGGGUUACCUUCAGAAGGGCGAACUCGUAUAGAGCGCAGGAUAUGAAUCAAAGA
apparent Kd [1]: 29.5 nM | apparent Kd [2]: 11.9 nM

UAUCACUGGCAGAAGGUUCUCGGAAGCGAUGGUACUCUAUACAUGAGGAUCACCCAUGUCUACGGAAAGGAUAUGCCAUUGCGA
apparent Kd [3]: 70 nM | apparent Kd [4]: 176 nM

CUUCAGGGUGCGGCCGCCACUUAUUAGGUGCUUGCGACGCCAGCACAUGAGGAUCACCCAUGUUCAAGGACCGGGCACCACCUUU
apparent Kd [7]: 11.5 nM | apparent Kd [8]: 12.6 nM

UUAAUACAUGAGGAUCACCCAUGUUAGGAUAUAGAAAUCGCUGGUGCGAGAAGACAGGCUAGAAGGAACACGGA
apparent Kd [3]: 10.2 nM | apparent Kd [4]: 9.62 nM

AUUACCCCAUGAGGAUAUCCAAUAAGGAGAGACAUGAGGAUCACCCAUGUCGACGGACGCAUACAGGAGAAGGCAUGGACUAGC
apparent Kd [1]: 13.6 nM | apparent Kd [2]: 7.54 nM

CCGCGCACUGGAGGAUAUAAUCGAACAUGAGGAUCACCCAUGUUAGACGUGGUACGAGCGUUCCAUUAGAAGGCCACUCUGCGU
apparent Kd [3]: 27.1 nM | apparent Kd [4]: 52.8 nM

ACGCGCUGGGCGGCCGCCACUCACCUGCCGUGGACAUUUCGAGGUCACAUGAGGAUCACCCAUGUGAGGACCGGGCCCUGUAGGC
apparent Kd [5]: 13.2 nM | apparent Kd [6]: 21.2 nM

UUCGCCACGCAAGGAUAUGAUACUUAUUGCUGUUCAGAAGGUGCGACAUGAGGAUCACCCAUGUGGUGUGUCCAGGGAGGCUAG
apparent Kd [3]: 333 nM | apparent Kd [4]: 336 nM

GCUGCACAUUCGGCCGCCACUGCUGUUACAGGAAGCUAUAGCUCACAUGAGGAUCACCCAUGUCCCAGGACCGGGAAAGUAUGGA
apparent Kd [7]: 72.9 nM | apparent Kd [8]: 65.9 nM

CUUUUACAUGAGGAUCACCCAUGUUGUACAGGGUUAGGAUAUCUUAAUGUUAAGUUAAUGAGAGAAGGAACAGUCA
apparent Kd [1]: 149 nM | apparent Kd [2]: 94.8 nM

GGAAGUAGAUGUCAGGAUAUCAAAAGCAUAACAUGAGGAUCACCCAUGUCCAAAAGGCAGAGAAUUGAGAAGGGACGUAGGUUACA
apparent Kd [1]: 42.2 nM | apparent Kd [2]: 14.4 nM

AACAUGAGGAUCACCCAUGUCGGGUAUAGGAAUGUGUGUCUGCAGGAUAUGCCUUGCAUUGCAUAGCAGAAGGGCACGGCUCAG
apparent Kd [3]: 125 nM | apparent Kd [4]: 64.2 nM

CGGGCCAUCUAAGGAUAUUUGCCGGCCCGAAGACAUGAGGAUCACCCAUGUGUGAACGGAUGUCGAAAGAAGGUAGACCUGGUC
apparent Kd [1]: 300 nM | apparent Kd [2]: 206 nM

GUUAGUUACACGGCCGCCACUCUUUGGCUUGGCUCAAGCUCCCAACAUGAGGAUCACCCAUGUCAGAGGACCGGGUGAACAACGU
apparent Kd [7]: 134 nM | apparent Kd [8]: 112 nM

AGAAUAUGAAUAGGAUAUCUGCGUAAUGAUAAAAGAGAAGGAAUUAGAAGUAUUACAUGAGGAUCACCCAUGUUUGAUAAGAAA
apparent Kd [1]: 9.61 nM | apparent Kd [2]: 8.77 nM
